# Measured values: ChEMBL document CHEMBL1671650, “In vitro activity and preclinical profile of TMC435350, a potent hepatitis C virus protease inhibitor” (Antimicrob Agents Chemother, 2009)
# Calls of active or inactive are those of the source.
# Experiments:
# [1] = Cytotoxicity against staphylococcal enterotoxin B-stimulated human PBMC cells; format: cell-based
# [2] = Cytotoxicity against human HuH7 cells upto 42 uM after 3 to 4 days by resazurin proliferation assay; format: cell-based; settings: huh-7
# Method in brief: (§1)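 Human cell lines in DMEM with 10% heat-inactivated FBS and 2 mM L-glutamine (replicon cells plus 0.75 mg/ml G418 in maintenance). Exposed to compound for 3 to 4 days; resazurin fluorescence read-out. CC50 from inhibition curves.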
# HepG2 = experiment: Cytotoxicity against human HepG2 cells upto 42 uM after 3 to 4 days by resazurin proliferation assay; format: cell-based; method in brief: as §1
# Hepatitis C virus [3] = experiment: Antiviral activity against Hepatitis C virus in presence of 1 mg/ml alpha-1 acid glycoprotein and 40 mg/ml human serum albumin
# [4] = Ratio of AUC (0 to 31 hrs) in Sprague-Dawley rat kidney to AUC (0 to 31 hrs) in Sprague-Dawley rat plasma at 40 mg/kg, po administered as single dose; format: ADME, organism-based; set-up: dose 40 mg/kg, route oral
# Method in brief: (§2)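 Male specific-pathogen-free Sprague-Dawley rats (200–300 g), three per group, single gastric intubation at 2 ml/kg of a vitamin E TPGS–PEG 400 solution; food and water ad libitum. Plasma sampled 30 min to 31 h; tissues dissected from oral groups. LC-MS/MS (LLOQ 1 ng/ml plasma, 5 ng/g tissue); noncompartmental analysis; ratios from mean of three rats.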
# [5] = Apparent volume of distribution at steady-state in Sprague-Dawley rat at 4 mg/kg, iv; format: ADME, organism-based; set-up: dose 4 mg/kg, route intravenous; settings: in vivo
# Method in brief: (§3)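 Male SPF Sprague-Dawley rats (200–300 g), n=3. Single slow i.v. tail-vein bolus at 4 mg/kg (2 ml/kg) in 20% hydroxypropyl-β-cyclodextrin, pH 8.0. Plasma sampled 7 min to 31 h, measured by LC-MS/MS (LLOQ 1 ng/ml). Noncompartmental analysis.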
# [6] = test system: Human immunodeficiency virus 1; experiment: Antiviral activity against Human immunodeficiency virus 1 3b infected in human MT4 cells at 10 to 100 uM; format: functional, organism-based
# Method in brief: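 HIV-1 IIIB in MT-4 cells, enhanced green fluorescent protein-based read-out. Highest concentration tested 10 to 100 μM.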
# [7] = Cytotoxicity against human HEK293T cells upto 42 uM after 3 to 4 days by resazurin proliferation assay; format: cell-based; settings: hek-293t; method in brief: as §1
# Plasma = experiment: Initial plasma concentration in Sprague-Dawley rat at 4 mg/kg, iv; format: ADME, organism-based; set-up: dose 4 mg/kg, route intravenous; settings: in vivo; method in brief: as §3
# Hepatitis C virus [8] = experiment: microbe, parasite or virus in culture
# Hepatitis C virus [9] = experiment: Antiviral activity against Hepatitis C virus in presence of 40% human serum
# [10] = Half life (8 to 24 hrs) in Sprague-Dawley rat plasma at 40 mg/kg, po; format: ADME, organism-based; set-up: dose 40 mg/kg, route oral
# Method in brief: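 Male SPF Sprague-Dawley rats (200–300 g), three per group. Oral gavage at 40 mg/kg (2 ml/kg) in TPGS–PEG400 solution. Plasma sampled 0.5–31 h, measured by LC-MS/MS (LLOQ 1 ng/ml). Noncompartmental analysis.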
# [11] = test system: Bovine viral diarrhea virus 1; experiment: Antiviral activity against Bovine viral diarrhea virus 1 NADL infected in […] cells inhibition of virus-induced cytopathic effect at 10 to 100 uM; format: functional, organism-based
# Method in brief: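 Cytopathic effect inhibition assay: BVDV-NADL in MDCK cells; WNV-NY99/1 in Vero cells. Highest concentration tested 10 to 100 μM.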
# Yellow fever virus = experiment: Antiviral activity against Yellow fever virus 17D infected in green monkey veroE6 cells inhibition of virus-induced cytopathic effect at 10 to 100 uM; format: functional, organism-based; settings: Vero
# Method in brief: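 Virus-induced cytopathic effect inhibition assay in VeroE6 cells with YFV-17D, with a known positive control in each run; tested up to a top concentration in the 10–100 µM range.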
# Cathepsin S = Cathepsin S (Homo sapiens, UniProt P25774); experiment: Inhibition of human cathepsin S in human JY cells assessed as p10 accumulation by fluorescence-based assay; format: cell-based
# Chain of Cathepsin S (P25774 whole entry, the tested form may be a part): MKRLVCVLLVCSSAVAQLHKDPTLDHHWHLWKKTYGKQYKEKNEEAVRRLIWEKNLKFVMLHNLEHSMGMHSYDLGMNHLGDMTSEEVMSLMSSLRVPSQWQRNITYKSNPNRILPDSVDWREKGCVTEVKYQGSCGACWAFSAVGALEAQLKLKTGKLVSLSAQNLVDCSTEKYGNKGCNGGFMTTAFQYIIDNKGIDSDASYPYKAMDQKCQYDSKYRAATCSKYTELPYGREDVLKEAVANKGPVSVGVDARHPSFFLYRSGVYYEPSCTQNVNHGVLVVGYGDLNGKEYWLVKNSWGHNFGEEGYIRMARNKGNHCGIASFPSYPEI
# Method in brief: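 Cellular cathepsin S assay in the human JY B-cell line, read as invariant chain degradation (p10 fragment accumulation). Top concentration 10 μM.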
# [12] = Ratio of AUC (0 to 31 hrs) in Sprague-Dawley rat lung to AUC (0 to 31 hrs) in Sprague-Dawley rat plasma at 40 mg/kg, po administered as single dose; format: ADME, organism-based; set-up: dose 40 mg/kg, route oral; method in brief: as §2
# [13] = Cytotoxicity against human MT4 cells after 3 to 4 days by resazurin proliferation assay; format: cell-based; method in brief: as §1
# Hepatitis C virus [14] = experiment: Antiviral activity against Hepatitis C virus 1b isolate con1 infected in human HuH7 cells assessed as viral RNA level after 72 hrs by quantitative reverse transcriptase PCR; format: functional, organism-based, Hepacivirus hominis; settings: Con1, Huh-7, 72 h
# Method in brief: (§4)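 Replicon cells (Huh7-Luc at 3,000/well; con1b S2204I or 1a H77 P1496L/S2204I at 6,000/well) exposed to a dilution range for 72 h in 0.5% DMSO without G418. Lysates reverse transcribed 30 min at 42°C with an HCV 5′UTR primer and an RPL13A control. Inhibition from threshold-cycle difference versus mock; EC50 taken from the dose-response curve.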
# Hepatitis C virus [15] = experiment: Antiviral activity against HCV 1a H77 infected in human HuH7 cells assessed as viral RNA level after 72 hrs by quantitative reverse transcriptase PCR; format: functional, organism-based, Hepacivirus hominis; settings: genotype 1a H77, Huh-7, 72 h; method in brief: as §4
# [16] = Ratio of AUC (0 to 31 hrs) in Sprague-Dawley rat spleen to AUC (0 to 31 hrs) in Sprague-Dawley rat plasma at 40 mg/kg, po administered as single dose; format: ADME, organism-based; set-up: dose 40 mg/kg, route oral; method in brief: as §2
# Hepatitis C virus [17] = experiment: Antiviral activity against Hepatitis C virus 1b infected in human HuH7 cells assessed as viral RNA level after 72 hrs by quantitative reverse transcriptase PCR; format: functional, organism-based, Hepacivirus hominis; settings: genotype 1b, Huh-7, 72 h; method in brief: as §4
# Hepatitis C virus [18] = experiment: microbe, parasite or virus in culture; remark: listed apart in the source
# [19] = Inhibition of HCV 1a H77 NS3/4A protease using RetS1 as a substrate by fluorescence resonance energy transfer cleavage assay
# PBMC = experiment: Cytostatic activity against human PBMC cells assessed as incorporation of [3H]thymidine; format: ADME, cell-based; settings: read-out: CS50 (the source's name)
# [20] = Ratio of AUC (0 to 31 hrs) in Sprague-Dawley rat small intestine to AUC (0 to 31 hrs) in Sprague-Dawley rat plasma at 40 mg/kg, po administered as single dose; format: ADME, organism-based; set-up: dose 40 mg/kg, route oral; settings: read-out: Ratio AUC; method in brief: as §2
# [21] = Tmax in Sprague-Dawley rat large intestine; format: ADME, tissue-based
# Method in brief: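 Male Sprague-Dawley rats given a single oral dose of 40 mg/kg in TPGS–PEG400, three per time point. Tissues dissected at times up to 31 h and measured by LC-MS/MS (LLOQ 5 ng/g).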
compound,measurement,setting,value
COc1ccc2c(O[C@@H]3C[C@H]4C(=O)N[C@]5(C(=O)NS(=O)(=O)C6CC6)C[C@H]5/C=C\CCCCN(C)C(=O)[C@@H]4C3)cc(-c3nc(C(C)C)cs3)nc2c1C [SIMEPREVIR],CC50,[1],33 µM
same,Activity,[2],Non-toxic
same,Activity,HepG2,Non-toxic
same,EC50,Hepatitis C virus [3],0.0146 µM
same,Kp,[4],0.5
same,Vd,[5],5.3 L/kg
same,Activity,[6],inactive
same,Activity,[7],Non-toxic
same,Cp,Plasma,3.56 µg/mL
same,EC50 ratio,Hepatitis C virus [8],1.4
same,EC50,Hepatitis C virus [9],0.0112 µM
same,half-life,[10],2.6 h
same,Activity,[11],inactive
same,Activity,Yellow fever virus,inactive
same,IC50,Cathepsin S,0.8 µM
same,Kp,[12],0.5
same,CC50,[13],16 µM
same,EC50,Hepatitis C virus [14],0.0252 µM
same,EC90,Hepatitis C virus [14],0.118 µM
same,EC50,Hepatitis C virus [15],0.0284 µM
same,EC90,Hepatitis C virus [15],0.12 µM
same,Kp,[16],0.3
same,EC50,Hepatitis C virus [17],0.013 µM
same,EC90,Hepatitis C virus [17],0.0287 µM
same,EC50 ratio,Hepatitis C virus [18],1.8
same,Ki,[19],0.0005 µM
same,GI50,PBMC,10 µM
same,Kp,[20],128
same,Tmax,[21],8 h
